Square brackets hold non-standard residues; d marks the D form. Ends that are not written are not given here. Hyp = O=C(O)[C@@H]1C[C@@H](O)CN1
Legend:
[1] = cited from earlier work
[2] = system: stomata (guard cells) of Arabidopsis leaves; experiment: Stomatal aperture measurement; format: cell-based, Arabidopsis thaliana
Summary of the method: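 Abaxial epidermis peeled from leaves of 3–4-week-old plants. Pore width and length measured by light microscopy and expressed as W/L ratio. n = 15 per time point, at least three independent experiments.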

[3] = molecular target: BAM1 extracellular domain; experiment: Isothermal titration calorimetry; format: binding, Arabidopsis thaliana; conditions: read-out: dissociation constant (Kd); ITC, MicroCal ITC200, 37 °C, 1 mM CLE5p into 0.1 mM GST-BAM1, 20 mM Tris-HCl pH 7.5, 25 mM NaCl, 5% glycerol; One Set of Sites; ± fitting errors; repeated twice
Summary of the method: (§1)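 Recombinant GST-fused receptor protein, gel-filtered into titration buffer, titrated at 37 °C with sequential injections of test peptide at 180 s intervals. Cell stirred at 800 rpm, reference power 5 µcal/s. GST alone served as negative control. Data fitted to a one-set-of-sites model to give Kd, stoichiometry N, ΔG, ΔH and -TΔS.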

[4] = molecular target: GHR1 extracellular domain; experiment: Isothermal titration calorimetry; format: binding, Arabidopsis thaliana; conditions: read-out: dissociation constant (Kd); ITC, MicroCal ITC200, 37 °C, 1 mM CLE5p into 0.1 mM GST-GHR1, 20 mM Tris-HCl pH 7.5, 25 mM NaCl, 5% glycerol; One Set of Sites; ± fitting errors; repeated twice
Summary of the method: as §1

[5] = system: H2O2 accumulation in rosette leaves; experiment: DAB staining of H2O2 in leaves; format: in vivo, Arabidopsis thaliana; conditions: 2 h
Summary of the method: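 Four-week-old rosette leaves treated 2 h with test peptide (100 µM) or hormone control (1 µM), then immersed in freshly prepared 100 µg/ml DAB in the dark for 8 h. Fixed and bleached in ethanol/acetic acid/glycerol (3:1:1), rinsed with distilled water, and photographed on a white background for H2O2 staining.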

[6] = system: Arabidopsis seedlings (primary root); experiment: Primary root growth inhibition / LRR-RLK screening; format: in vivo, Arabidopsis thaliana; conditions: 0.75 µM CLE5p
Summary of the method: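 Arabidopsis lrr-rlk mutant seedlings were germinated on 1/2MS agar for 3 days. They were then transferred to 1/2MS agar containing 0.75 µM test peptide. Primary root length was measured after 3 days of peptide treatment.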

[7] = system: Arabidopsis leaves; experiment: Time-resolved stomatal conductance; format: in vivo, Arabidopsis thaliana
Summary of the method: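 Plants grown in short days (10/14 h) at 22 °C. Detached leaves equilibrated in an LI-6800 chamber until gsw was stable, then given 2 µM ABA. Chamber settings: 200 µmol m−2 s−1 light (90% red, 10% blue), 22 °C, 75% RH, 400 ppm CO2, […]. Time-resolved gsw reported as mean ± s.d. of at least three biological replicates.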

[8] = system: SRK2E; experiment: Protein mobility shift assay; format: cell-based, Arabidopsis thaliana; conditions: wild type protoplasts, 1 μM, 30 min, Phos-Tag; diminished by phosphatase
Summary of the method: (§2)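 Mesophyll protoplasts (6 × 10^4) transfected with 10 µg 35S::kinase-GFP plasmid and kept 18 h at 21 °C in W5 under continuous light. Treated with 1 µM peptide or ABA for up to 30 min, frozen, ground and lysed (Tris pH 7.5 buffer). Cleared lysate run on Phos-Tag SDS-PAGE and blotted with anti-GFP; tubulin as internal control. For dephosphorylation, lysate incubated with λ-phosphatase at 30 °C for 30 min, with or without NaF/NaVO3 inhibitors.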

[9] = system: SRK2D; experiment: Protein mobility shift assay; format: cell-based, Arabidopsis thaliana; conditions: wild type protoplasts, 1 μM, 30 min, Phos-Tag; diminished by phosphatase
Summary of the method: as §2

[10] = molecular target: T1, GST-BAM1 (LRR repeats of BARELY ANY MERISTEM 1, N-terminal GST fusion) (Arabidopsis thaliana); experiment: ITC
T1 sequence (O49545 whole entry, looked up): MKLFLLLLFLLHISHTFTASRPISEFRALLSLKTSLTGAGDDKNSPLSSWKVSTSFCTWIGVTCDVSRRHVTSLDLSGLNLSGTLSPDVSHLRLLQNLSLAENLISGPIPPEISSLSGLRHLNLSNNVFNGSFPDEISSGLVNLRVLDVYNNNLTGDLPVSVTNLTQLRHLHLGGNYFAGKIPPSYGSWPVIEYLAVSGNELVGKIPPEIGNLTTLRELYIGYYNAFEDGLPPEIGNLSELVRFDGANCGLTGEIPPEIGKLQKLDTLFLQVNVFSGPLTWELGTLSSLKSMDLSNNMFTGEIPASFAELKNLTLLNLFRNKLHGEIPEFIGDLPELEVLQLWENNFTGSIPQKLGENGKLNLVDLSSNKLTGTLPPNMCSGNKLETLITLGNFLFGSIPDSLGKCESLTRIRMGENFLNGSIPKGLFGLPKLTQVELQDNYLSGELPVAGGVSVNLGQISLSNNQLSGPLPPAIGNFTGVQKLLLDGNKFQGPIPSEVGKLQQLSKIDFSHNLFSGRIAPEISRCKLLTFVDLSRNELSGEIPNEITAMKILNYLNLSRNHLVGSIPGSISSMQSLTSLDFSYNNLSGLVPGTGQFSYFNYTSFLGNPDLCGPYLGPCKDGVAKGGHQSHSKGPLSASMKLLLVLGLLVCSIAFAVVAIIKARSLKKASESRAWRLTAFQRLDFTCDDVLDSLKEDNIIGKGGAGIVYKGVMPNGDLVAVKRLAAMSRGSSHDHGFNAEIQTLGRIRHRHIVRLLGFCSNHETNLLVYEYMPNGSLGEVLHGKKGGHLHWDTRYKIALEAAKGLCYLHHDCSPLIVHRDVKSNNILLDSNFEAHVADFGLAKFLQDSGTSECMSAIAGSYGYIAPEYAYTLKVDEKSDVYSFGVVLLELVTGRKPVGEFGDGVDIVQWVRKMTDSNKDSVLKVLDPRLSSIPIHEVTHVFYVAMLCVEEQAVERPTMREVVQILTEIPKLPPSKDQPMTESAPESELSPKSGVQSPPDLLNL

[11] = molecular target: T2, GST-GHR1 (LRR repeats of GUARD CELL HYDROGEN PEROXIDE-… 1, N-terminal GST fusion) (Arabidopsis thaliana); experiment: ITC
T2 sequence (C0LGQ9 whole entry, looked up): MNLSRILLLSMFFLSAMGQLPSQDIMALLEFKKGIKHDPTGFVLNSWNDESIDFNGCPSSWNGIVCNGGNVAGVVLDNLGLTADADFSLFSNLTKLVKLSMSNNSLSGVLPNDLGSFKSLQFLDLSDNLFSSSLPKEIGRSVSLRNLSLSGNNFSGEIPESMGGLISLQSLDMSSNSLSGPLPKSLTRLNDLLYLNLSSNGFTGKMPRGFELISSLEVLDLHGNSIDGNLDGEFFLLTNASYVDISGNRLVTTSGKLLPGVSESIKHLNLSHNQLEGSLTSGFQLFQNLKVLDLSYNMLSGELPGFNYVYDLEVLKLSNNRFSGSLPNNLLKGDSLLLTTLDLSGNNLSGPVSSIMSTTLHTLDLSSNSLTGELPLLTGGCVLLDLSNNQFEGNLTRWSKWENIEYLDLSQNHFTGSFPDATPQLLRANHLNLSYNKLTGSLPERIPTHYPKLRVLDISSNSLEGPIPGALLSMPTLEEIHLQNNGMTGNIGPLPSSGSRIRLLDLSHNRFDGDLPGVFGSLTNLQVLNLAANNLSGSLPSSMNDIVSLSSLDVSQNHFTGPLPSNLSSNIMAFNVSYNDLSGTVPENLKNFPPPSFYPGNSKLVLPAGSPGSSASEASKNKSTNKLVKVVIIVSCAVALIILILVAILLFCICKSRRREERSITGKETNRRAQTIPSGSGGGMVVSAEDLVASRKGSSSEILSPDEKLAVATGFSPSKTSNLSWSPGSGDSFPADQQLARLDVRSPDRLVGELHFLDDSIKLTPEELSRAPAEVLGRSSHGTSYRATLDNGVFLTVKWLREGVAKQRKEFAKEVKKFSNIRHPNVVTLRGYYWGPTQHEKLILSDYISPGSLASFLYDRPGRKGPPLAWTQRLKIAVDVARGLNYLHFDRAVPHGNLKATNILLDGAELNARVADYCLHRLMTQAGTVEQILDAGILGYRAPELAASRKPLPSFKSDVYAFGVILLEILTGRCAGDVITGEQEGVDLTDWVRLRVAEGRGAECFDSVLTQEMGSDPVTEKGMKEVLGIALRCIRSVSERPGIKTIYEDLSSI

For “CLE25p: root-derived CLE peptide transported from roots to leaves (RKVPNGPDPIHN; ends and bridges not checked; UniProt Q8LFL4 58-69, looked up)”, the drought stress response ([1]; root-derived, transported from roots to leaves) is given as “promotes drought stress resistance by stimulating ABA biosynthesis”.

In the case of “CLE5p: mature CLE5 dodecapeptide, hydroxyproline at residues 4 and 7, non-arabinosylated (RVS[Hyp]GG[Hyp]DPQHH)”, the stomatal closure ([2]; rbohDrbohF double mutant leaves) is reported as “induced stomatal closure”, the Kd [3] is reported as 2.52 µM and the Kd [4] is reported as 7.39 µM. For the same molecule, the “H2O2 accumulation (DAB staining)” value ([5]; 100 µM CLE5p, detached leaves) was “no hydrogen peroxide (H2O2) accumulation”, the “root growth inhibition, in words” value ([6]; bam1-3, ghr1, bam1-3ghr1 seedlings) was “Neither single bam1-3 and ghr1 nor double bam1-3ghr1 mutants showed significant growth defects” and the “root growth inhibition, in words” value ([6]; bam3 and wild type seedlings) was “sensitive to the CLE5p-induced root growth inhibition”.

With `CC1=CC(=O)CC(C)(C)[C@@]1(O)/C=C/C(C)=C\C(=O)O` [ABA, abscisic acid] the stomatal closure ([2]; cle5-1 and bam1-3ghr1 leaves, 2 µM ABA, 30 min) was “failed to induce stomatal closure”, the “stomatal conductance response to ABA” value ([7]; 35S::SRK2E(Triple A)/srk2e leaves, 2 µM ABA) was “insensitive to the ABA treatment” and the “stomatal conductance response to ABA” value ([7]; 35S::SRK2E/srk2e leaves, 2 µM ABA, compared to srk2e) was “decreased rapidly”. For the same molecule, the “stomatal conductance response to ABA” value ([7]; bam1-3, ghr1, bam1-3ghr1 leaves, 2 µM ABA) was “insensitive to the ABA-induced reduction of stomatal conductance”, the “stomatal conductance response to ABA” value ([7]; cle5-1 leaves, 2 μM ABA) was “insensitive to ABA treatment” and the “stomatal conductance response to ABA” value ([7]; pGC1::CLE5/cle5-1 leaves (stomata-specific CLE5), 2 μM ABA) was “sufficient to elicit ABA-induced stomatal closure”. For the same molecule, the “stomatal conductance response to ABA” value ([7]; wild type and pCLE5::CLE5/cle5-1 leaves, 2 μM ABA) was “began to close their stomata promptly after ABA application”, the “H2O2 accumulation (DAB staining)” value ([5]; 1 µM ABA) was “induced H2O2 accumulation” and the “SRK2E-GFP mobility shift (phosphorylation)” value [8] was “a distinct band shift was detected”. For the same molecule, the “SRK2D-GFP mobility shift (phosphorylation)” value [9] was “a distinct band shift was detected” and the stomatal closure [1] was “induce rapid stomatal closure”.

RVS[Hyp]GG[Hyp]DPQHH [CLE5 dodecapeptide (CLE5p)] gave a Kd [10] of 2.52 µM and a Kd [11] of 7.39 µM.
